# Measured values published in ChEMBL document CHEMBL4052804, “Design and synthesis of piperazine acetate podophyllotoxin ester derivatives targeting tubulin depolymerization as new anticancer agents” (Bioorg Med Chem Lett, 2017).
# Activity calls are given as the source filed them. The rule behind the calls is not given here.
# What was measured:
# MCF7 [1] = assay: Upregulation of CDK1 expression in human MCF7 cells at 0.5 to 2 uM after 24 hrs by Western blot analysis; format: functional, cell-based
# MCF7 [2] = assay: Induction of apoptosis in human MCF7 cells assessed as viable cells at 4 uM after 24 hrs by Annexin-V-FITC/propidium iodide staining based flow cytometric method (reference value: 91.6 to 92.7%); format: functional; details: MCF7, 24 h, read-out: Activity
# MCF7 [3] = assay: Induction of apoptosis in human MCF7 cells assessed as late apoptotic cells at 8 uM after 24 hrs by Annexin-V-FITC/propidium iodide staining based flow cytometric method (reference value: 2 to 3.7%); format: functional
# MCF7 [4] = assay: Induction of apoptosis in human MCF7 cells assessed as viable cells at 2 uM after 24 hrs by Annexin-V-FITC/propidium iodide staining based flow cytometric method (reference value: 91.6 to 92.7%); format: functional; details: MCF7, 24 h, read-out: Activity
# MCF7 [5] = assay: Induction of apoptosis in human MCF7 cells assessed as necrotic cells at 8 uM after 24 hrs by Annexin-V-FITC/propidium iodide staining based flow cytometric method (reference value: 2.35 to 2.49%); format: functional
# Homo sapiens = organism: Homo sapiens; assay: Induction of tubulin depolymerization in human MCF7 cells at 0.5 to 1 uM after 12 hrs by DAPI staining based confocal microscopic analysis; format: cell-based
# HepG2 = assay: Cytotoxicity against human HepG2 cells after 24 hrs by MTT assay; format: functional, cell-based; details: HepG2, 24 h
# Summary of the method: (§1)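 In vitro antiproliferative screen by MTT assay against human MCF-7 breast, HeLa cervical, A549 lung adenocarcinoma and HepG-2 hepatoma cells. Output is the IC50.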
# MCF7 [6] = assay: Induction of apoptosis in human MCF7 cells assessed as early apoptotic cells at 2 uM after 24 hrs by Annexin-V-FITC/propidium iodide staining based flow cytometric method (reference value: 2.36 to 2.86%); format: functional
# MCF7 [7] = assay: Cell cycle arrest in human MCF7 cells assessed as accumulation at G2/M phase at 0.6 uM after 8 hrs by propidium iodide staining based flow cytometric method (reference value: 7.59 to 9.58%); format: functional
# MCF7 [8] = assay: Induction of apoptosis in human MCF7 cells assessed as early apoptotic cells at 12 uM after 24 hrs by Annexin-V-FITC/propidium iodide staining based flow cytometric method (reference value: 2.36 to 2.86%); format: functional
# MCF7 [9] = assay: Cell cycle arrest in human MCF7 cells assessed as accumulation at G2/M phase at 0.9 uM after 12 hrs by propidium iodide staining based flow cytometric method (reference value: 5.43 to 13.68%); format: functional
# MCF7 [10] = assay: Induction of apoptosis in human MCF7 cells assessed as necrotic cells at 12 uM after 24 hrs by Annexin-V-FITC/propidium iodide staining based flow cytometric method (reference value: 2.35 to 2.49%); format: functional
# MCF7 [11] = assay: Down regulation of cyclin A expression in human MCF7 cells at 0.5 to 2 uM after 24 hrs by Western blot analysis; format: functional, cell-based
# MCF7 [12] = assay: Cell cycle arrest in human MCF7 cells assessed as accumulation at G2/M phase at 0.6 uM after 16 hrs by propidium iodide staining based flow cytometric method (reference value: 7.59 to 9.58%); format: functional
# MCF7 [13] = assay: Induction of apoptosis in human MCF7 cells assessed as necrotic cells at 4 uM after 24 hrs by Annexin-V-FITC/propidium iodide staining based flow cytometric method (reference value: 2.35 to 2.49%); format: functional
# MCF7 [14] = assay: Cell cycle arrest in human MCF7 cells assessed as accumulation at G2/M phase at 0.6 uM after 4 hrs by propidium iodide staining based flow cytometric method (reference value: 7.59 to 9.58%); format: functional
# MCF7 [15] = assay: Cell cycle arrest in human MCF7 cells assessed as accumulation at S phase at 0.6 uM after 16 hrs by propidium iodide staining based flow cytometric method (reference value: 29.55 to 32.22%); format: functional
# MCF7 [16] = assay: Cell cycle arrest in human MCF7 cells assessed as accumulation at S phase at 0.6 uM after 12 hrs by propidium iodide staining based flow cytometric method (reference value: 27.63 to 32.34%); format: functional
# MCF7 [17] = assay: Cell cycle arrest in human MCF7 cells assessed as accumulation at S phase at 0.6 uM after 8 hrs by propidium iodide staining based flow cytometric method (reference value: 29.55 to 32.22%); format: functional
# MCF7 [18] = assay: Down regulation of cyclin D1 expression in human MCF7 cells at 0.5 to 2 uM after 24 hrs by Western blot analysis; format: functional, cell-based
# MCF7 [19] = assay: Induction of apoptosis in human MCF7 cells assessed as early apoptotic cells at 8 uM after 24 hrs by Annexin-V-FITC/propidium iodide staining based flow cytometric method (reference value: 2.36 to 2.86%); format: functional
# MCF7 [20] = assay: Induction of apoptosis in human MCF7 cells assessed as late apoptotic cells at 2 uM after 24 hrs by Annexin-V-FITC/propidium iodide staining based flow cytometric method (reference value: 2 to 3.7%); format: functional
# A549 = assay: Cytotoxicity against human A549 cells after 24 hrs by MTT assay; format: functional, cell-based; details: A549, 24 h; summary of the method: as §1
# MCF7 [21] = assay: Cell cycle arrest in human MCF7 cells assessed as accumulation at G1 phase at 0.6 uM after 8 hrs by propidium iodide staining based flow cytometric method (reference value: 60.19 to 60.87%); format: functional
# MCF7 [22] = assay: Cell cycle arrest in human MCF7 cells assessed as accumulation at G1 phase at 0.6 uM after 4 hrs by propidium iodide staining based flow cytometric method (reference value: 60.19 to 60.87%); format: functional
# MCF7 [23] = assay: Induction of apoptosis in human MCF7 cells assessed as early apoptotic cells at 4 uM after 24 hrs by Annexin-V-FITC/propidium iodide staining based flow cytometric method (reference value: 2.36 to 2.86%); format: functional
# MCF7 [24] = assay: Induction of apoptosis in human MCF7 cells assessed as necrotic cells at 2 uM after 24 hrs by Annexin-V-FITC/propidium iodide staining based flow cytometric method (reference value: 2.35 to 2.49%); format: functional
# MCF7 [25] = assay: Cell cycle arrest in human MCF7 cells assessed as accumulation at G1 phase at 0.6 uM after 16 hrs by propidium iodide staining based flow cytometric method (reference value: 60.19 to 60.87%); format: functional
# MCF7 [26] = assay: Induction of apoptosis in human MCF7 cells assessed as viable cells at 8 uM after 24 hrs by Annexin-V-FITC/propidium iodide staining based flow cytometric method (reference value: 91.6 to 92.7%); format: functional; details: MCF7, 24 h, read-out: Activity
# MCF7 [27] = assay: Cell cycle arrest in human MCF7 cells assessed as accumulation at G1 phase at 0.6 uM after 12 hrs by propidium iodide staining based flow cytometric method (reference value: 58.69 to 62.23%); format: functional
# MCF7 [28] = assay: Cell cycle arrest in human MCF7 cells assessed as accumulation at S phase at 0.9 uM after 12 hrs by propidium iodide staining based flow cytometric method (reference value: 27.63 to 32.34%); format: functional
# L02 = assay: Cytotoxicity against human L02 cells after 24 hrs by MTT assay; format: cell-based; details: L02, 24 h
# Summary of the method: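 Normal human liver L02 cells were tested at multiple concentrations in an MTT assay. Output is the median cytotoxic concentration (CC50).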
# MCF7 [29] = assay: Cell cycle arrest in human MCF7 cells assessed as accumulation at G2/M phase at 0.6 uM after 12 hrs by propidium iodide staining based flow cytometric method (reference value: 5.43 to 13.68%); format: functional
smiles,measurement,setting,value
COc1cc([C@@H]2c3cc4c(cc3[C@H](OC(=O)CN3CCN(c5ccc(Cl)c(Cl)c5)CC3)[C@H]3COC(=O)[C@H]23)OCO4)cc(OC)c1OC,Activity,MCF7 [1],Active
same,viability at 4 µM,MCF7 [2],72.4%
same,Activity,MCF7 [3],14%
same,viability at 2 µM,MCF7 [4],81.2%
same,Activity,MCF7 [5],3.45%
same,Activity,Homo sapiens,Active
same,IC50,HepG2,7.93 µM
same,Activity,MCF7 [6],10.1%
same,Activity,MCF7 [7],44.13%
same,Activity,MCF7 [8],17.5%
same,Activity,MCF7 [9],81.03%
same,Activity,MCF7 [10],6.91%
same,Activity,MCF7 [11],Active
same,Activity,MCF7 [12],85.57%
same,Activity,MCF7 [13],5.64%
same,Activity,MCF7 [14],29.43%
same,Activity,MCF7 [15],5.92%
same,Activity,MCF7 [16],4.21 - 20.78%
same,Activity,MCF7 [17],26.13%
same,Activity,MCF7 [18],Active
same,Activity,MCF7 [19],14.7%
same,Activity,MCF7 [20],6.11%
same,IC50,A549,6.32 µM
same,Activity,MCF7 [21],29.54%
same,Activity,MCF7 [22],46.58%
same,Activity,MCF7 [23],11.4%
same,Activity,MCF7 [24],2.61%
same,Activity,MCF7 [25],8.51%
same,viability at 8 µM,MCF7 [26],67.9%
same,Activity,MCF7 [27],18.24 - 26.54%
same,Activity,MCF7 [28],10.65%
same,IC50,L02,> 100 µM
same,Activity,MCF7 [29],60.98 - 69.25%
